Results on three compounds are retold here after ChEMBL document CHEMBL1148927, “A novel antimicrobial indolizinium alkaloid from Aniba panurensis” (J Nat Prod, 2004).

The subject of data set [1] is Enterococcus faecium. Put plainly: […] activity against Enterococcus faecium 1438 at 100 ug/mL after 18 hrs by broth microdilution assay. It is filed as functional, organism-based. The procedure, abridged: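 E. faecium 1438 clinical isolate grown at 37 °C with 100 rpm shaking in Todd Hewitt broth with 0.5% yeast extract and 2% NaCl to exponential phase. Culture adjusted to A600 0.3, then diluted 1:1000. Added to dried sample in wells, incubated 18 h, and growth read at A650 against medium-only cultures. Chloramphenicol 100 µg/mL was the inhibition control.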

Data set [2] concerns Staphylococcus aureus. Put plainly: […] activity against Staphylococcus aureus 385 at 100 ug/mL after 24 hrs by broth microdilution assay.
Another data set deals with Candida albicans. Put plainly: Antifungal activity against Candida albicans 99-788 after 24 hrs by broth microdilution assay. Format: functional. The procedure, abridged: (§1)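 Clinical isolates grown in YM broth at 37 °C with shaking at 100 rpm to exponential phase, adjusted to A600 = 0.3, then diluted 1:150 (C. albicans) or 1:128 (C. neoformans). Samples dried in wells, culture added, and tested top dose 250 µg/mL plus five 2-fold dilutions. Incubation 24 h (C. albicans) or 72 h (C. neoformans). A650 read; MIC50 = concentration lowering A650 ≥50% vs medium-only cultures.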

In data set [3] the test system is Cryptococcus neoformans. Put plainly: Antifungal activity against Cryptococcus neoformans 96-1034 after 72 hrs by broth microdilution assay. It is filed as functional. In outline: as §1
In data set [4] the test system is Enterococcus faecium. Briefly: […] activity against Enterococcus faecium 1438 by broth microdilution assay. It is filed as functional.
Data set [5] relates to Cryptococcus neoformans. Briefly: Antifungal activity against Cryptococcus neoformans 96-1034 by broth microdilution assay. Format: functional. The procedure, abridged:
(§2)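 Broth microdilution in RPMI 1640 buffered with MOPS, following NCCLS guidelines; values reported as MIC90.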

For the next data set, the system named is Clavispora lusitaniae. Briefly: Antifungal activity against Candida lusitaniae by broth microdilution assay. It is filed as functional. The procedure, abridged: as §2
For the next data set, the system named is Nakaseomyces glabratus. Briefly: Antifungal activity against Candida glabrata by broth microdilution assay. It is filed as functional. In outline:
as §2

The subject of a further data set is Pichia kudriavzevii. Briefly: Antifungal activity against Candida krusei ATCC 6258 by broth microdilution assay. It is filed as functional. In outline: as §2
For a further data set, the system named is Candida parapsilosis. Put plainly: Antifungal activity against Candida parapsilosis ATCC 22019 by broth microdilution assay. The following applies: Lodderomyces parapsilosis. It is filed as functional. The procedure, abridged: as §2
A short description of data set [6]: Toxicity in sheep red blood cells assessed as hemolysis after 2 hrs. The following applies: erythrocyte. Format: cell-based, Ovis aries. The procedure, abridged: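 Sheep red blood cells at 4% final in 0.2 mL, with samples serially diluted in phosphate-buffered saline; highest dose contained 5% DMSO. Incubated 2 h at 37 °C, then 0.1 mL taken to measure hemolysis.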

Data set [7] is described as follows: Lipophilicity, log K in octanol water. Format: physicochemical.
In data set [8] the test system is Staphylococcus aureus. Put plainly: […] activity against Staphylococcus aureus 385 after 24 hrs by broth microdilution assay.

Active and inactive are the calls of the source. The calls are words filed in the database; no cut-off is given here.

Consider `O=C(N[C@H](CO)[C@H](O)c1ccc([N+](=O)[O-])cc1)C(Cl)Cl`, for which the result in the data set with Enterococcus faecium [1] was Active.

In the case of `O=C(O)c1cn(C2CC2)c2cc(N3CCNCC3)c(F)cc2c1=O`, the result in the data set on Staphylococcus aureus [2] was Active.

`CCCCCCCC/C=C\c1c(C)c(/C=C\CCCCCCCC)c2[n+](c1C)CCC2.O=C([O-])C(F)(F)F` [ANIBAMINE]: the MIC50 against Candida albicans was 0.25 µg/mL; in the data set with Cryptococcus neoformans [3], 0.25 µg/mL; with Enterococcus faecium [4], 0.25 µg/mL; in the data set on Staphylococcus aureus [8], above 25 µg/mL. For the same compound, the MIC90 with Candida albicans came to 0.5 µg/mL; against Cryptococcus neoformans [5], 0.25 µg/mL; with Clavispora lusitaniae, 1 µg/mL; in the data set on Nakaseomyces glabratus it was 2 µg/mL; in the data set with Pichia kudriavzevii, 0.5 µg/mL; against Candida parapsilosis it was 0.5 µg/mL. Moreover, the Activity entry in [6] is given as “Toxic”. The “log K” value in [7] is given as 9.1.
